Values after ≈ are worked out from the molar mass of the structure shown.

In this test the test system is KB. Nature of the test: Evaluated for cytotoxicity in the KB cell culture assay. It counts as functional. The conditions noted are these: Homo sapiens, read-out: ED50 (the source's name). Put shortly:
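Cytotoxicity screen per NIH protocol. 10^4 tumor cells grown in MEM with 10% fetal calf serum; penicillin and streptomycin given on day 3. Drug tested at 0.1 to 20 µg/mL (N = 4). Viable cells counted by trypan blue exclusion and expressed as % of the 0.05% Tween 80-water control. ED50 estimated from a semi-log plot of concentration vs % viable cells.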
As for `Cc1cc2c(o1)-c1ccccc1C(=O)C2=O`, the EC50 worked out at 0.6 µg/mL (≈ 2.83 µM).
As for `CC(O)c1cc2c(o1)C(=O)c1ccccc1C2=O` (stereo not drawn), the EC50 is 2 µg/mL (≈ 8.26 µM).
As for `O=C1C2=C(CC(O)OC2)C(=O)c2ccccc21` (stereo not drawn), the figure is 3 µg/mL (≈ 13 µM); as for `CC(=O)OC1CCC2=C(O1)C(=O)c1ccccc1C2=O` (stereo not drawn), 10 µg/mL (≈ 36.7 µM); as for `O=C1C2=C(OC(Cl)CC2)C(=O)c2ccccc21` (stereo not drawn), 9.3 µg/mL (≈ 37.4 µM).
Consider `O=C1C2=C(OC(O)CC2)C(=O)c2ccccc21` (stereo not drawn), for which the EC50 amounted to 20 µg/mL (≈ 86.9 µM).
As for `C=C/C=C1/C(=O)C(=O)c2ccccc2C1=O`, the figure is 0.4 µg/mL (≈ 1.88 µM); as for `C/C=C/C1=C(O)C(=O)c2ccccc2C1=O`, 14 µg/mL (≈ 65.4 µM).
In the case of `C/C=C/C1=C(OC(C)=O)C(=O)c2ccccc2C1=O`, the EC50 was determined as 5.1 µg/mL (≈ 19.9 µM).
As for `O=C1C2=C(OCC=C2)C(=O)c2ccccc21`, the figure is 0.4 µg/mL (≈ 1.88 µM); as for `O=C1C2=C(OCCC2)C(=O)c2ccccc21`, 8 µg/mL (≈ 37.3 µM); as for `CC(=O)OC1CC2=C(CO1)C(=O)c1ccccc1C2=O` (stereo not drawn), 5 µg/mL (≈ 18.4 µM).
As for `C/C=C/C1=C(OC(=O)CC)C(=O)c2ccccc2C1=O`, the figure is 6.5 µg/mL (≈ 24 µM).
Take `C/C=C/C1=C(OC(=O)c2ccccc2)C(=O)c2ccccc2C1=O`: the EC50 worked out at 5.1 µg/mL (≈ 16 µM).
As for `Cc1cc2c(o1)C(=O)c1ccccc1C2=O`, the figure is 0.3 µg/mL (≈ 1.41 µM).
As to `COC1CCC2=C(O1)C(=O)c1ccccc1C2=O` (stereo not drawn), the EC50 worked out at 11 µg/mL (≈ 45 µM).
On to `CC(C)=CCC1=C(O)C(=O)c2ccccc2C1=O` [LAPACHOL], for which the EC50 is 4.4 µg/mL (≈ 18.2 µM).
As for `CC(=O)c1cc2c(o1)C(=O)c1ccccc1C2=O` [NAPABUCASIN], the figure is 1 µg/mL (≈ 4.16 µM).

Values taken from ChEMBL document CHEMBL1123861, “Antitumor agents. 89. Psychorubrin, a new cytotoxic naphthoquinone from Psychotria rubra and its structure-activity relationships” (1987).
